Laboratory results published in ChEMBL document CHEMBL1141221, “Diketo acid pharmacophore. 2. Discovery of structurally diverse inhibitors of HIV-1 integrase” (J Med Chem, 2005).

What was measured:
[1] = system: CEM-SS; test: Cytotoxicity against human T cell line CEM-SS; format: functional
In short: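 Uninfected CEM-SS cells were exposed to serial compound dilutions on the same plate as the antiviral test, at 37 °C with 5% CO2 for 6 days. Viability was measured by XTT (0.2 mg/mL, 4 h) absorbance at 450 nm.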

[2] = target: T1, Human immunodeficiency virus type 1 integrase (Human immunodeficiency virus 1, UniProt Q7ZJM1); test: Inhibition of strand transfer catalytic activity HIV1 integrase
T1 sequence (Q7ZJM1 whole entry): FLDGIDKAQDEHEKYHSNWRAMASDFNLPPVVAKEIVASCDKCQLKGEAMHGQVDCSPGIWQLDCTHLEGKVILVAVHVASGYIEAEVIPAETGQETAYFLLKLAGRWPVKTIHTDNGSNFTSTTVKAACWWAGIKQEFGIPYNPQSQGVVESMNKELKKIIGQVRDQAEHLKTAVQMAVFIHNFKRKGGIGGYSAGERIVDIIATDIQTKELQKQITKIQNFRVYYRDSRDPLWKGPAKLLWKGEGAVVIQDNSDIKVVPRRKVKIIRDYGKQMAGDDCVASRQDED
In short: (§1)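 Wild-type HIV-1 IN (200 nM final) preincubated with inhibitor for 30 min at 30 °C. Buffer: 25 mM MOPS pH 7.2, 7.5 mM MnCl2, 50 mM NaCl, 10% DMSO, BSA and reducing agents. Reactions were quenched with formamide dye. IC50 was taken from log concentration versus percent inhibition.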

[3] = target: T1, Human immunodeficiency virus type 1 integrase; test: Inhibition of 3'-processing catalytic activity HIV1 integrase; in short: as §1
[4] = system: Human immunodeficiency virus 1; test: Antiviral activity in human T cell line CEM-SS infected with HIV1; format: functional, organism-based
In short: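 CEM-SS cells at 5×10^3/well were infected with HIV-1 RF (MOI 0.3), and serial compound dilutions were added immediately. Cells were kept at 37 °C with 5% CO2 for 6 days. Viability was read by XTT (0.2 mg/mL, 4 h) absorbance at 450 nm.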

EC50 ([4]; Human immunodeficiency virus 1, T-cell, read-out: EC50) [µM] | SMILES | CC50 [1] | IC50 [2] [µM] | IC50 [3] [µM] | EC50 ([4]; t cell line)
– | O=C(CSc1nc(O)cc(CSc2ccc(Cl)cc2)n1)Nc1ccc(Cl)cc1Cl | Toxic | – | – | –
– | O=C(CSc1nc(CSc2ccc(Cl)cc2)cc(=O)[nH]1)Nc1ccc(Cl)cc1Cl | – | 24 | 34 | –
– | O=C(N/N=C/c1ccc(/C=N/NC(=O)c2cc(O)cc(O)c2)cc1)c1cc(O)cc(O)c1 | – | 56 | 76 | –
– | Cc1ccc(C(=O)N/C(=C/c2ccc(-c3ccc(Cl)cc3Cl)o2)C(=O)NCCCO)cc1 | – | 85 | > 1000 | –
– | CC(C)Cn1c(=O)c(C(=O)Nc2ccccc2S(N)(=O)=O)c(O)c2ccccc21 | – | 16 | 40 | Not Active
– | O=C(/N=N/c1c(O)[nH]c2ccc(F)cc12)/C(=C/C=C/c1ccccc1)NC(=O)c1ccccc1 | Toxic | 38 | 60 | –
– | O=C(Nc1ccc(O)c(-c2nc3ccccc3o2)c1)c1cccc2ccccc12 | – | 6 | 14 | –
– | COc1ccc(CCNC(=O)CC(=O)N/N=C/c2ccco2)cc1OC | Toxic | 90 | > 100 | –
– | COc1ccc(C(=O)Nc2ccc(O)c(-c3nc4ccccc4o3)c2)cc1[N+](=O)[O-] | – | 7 | 6 | –
– | COC(=O)c1ccc(C(=O)OC)c(NC(=O)c2ccc(C)c([N+](=O)[O-])c2)c1 | – | > 100 | 92 | –
– | COc1cc(/C=N/NC2=NC(=O)C(CC(=O)Nc3ccc(Cl)c(Cl)c3)S2)ccc1O (configuration not stated) | Toxic | 38 | 89 | –
– | CCOC(=O)CCc1cc(C(=O)OCC)c(CCC(=O)OCC)cc1C(=O)OCC | – | 94 | > 100 | –
– | O=C(/C=C/c1ccc(-c2ccccc2[N+](=O)[O-])o1)Nc1ccc(O)c(-c2nc3ccccc3o2)c1 | – | 63 | 23 | –
– | Cc1ccc(C(=O)C2=C(O)C(=O)N(CCCc3c[nH]cn3)C2c2ccc(Cl)cc2)cc1 (configuration not stated) | – | 67 | 93 | –
– | CC(=O)c1cc(C(=O)CC(=O)Nc2ccccc2)sc1Nc1ccccc1 | – | > 100 | > 100 | –
– | O=C(/C=C/c1ccc(Cl)cc1)Nc1ccc(NC(=O)c2ccco2)cc1 | – | 91 | 90 | –
– | Cc1[nH]n(-c2ccccc2)c(=O)c1C(c1ccc(O)c(O)c1)c1c(C)n(C)n(-c2ccccc2)c1=O (configuration not stated) | Toxic | 31 | 89 | –
– | O=C(CC1Sc2ccccc2NC1=O)Nc1cccc(C(=O)O)c1 (configuration not stated) | – | 71 | 79 | –

EC50 ([4]; Human immunodeficiency virus 1, T-cell, read-out: EC50) [µM] | SMILES | CC50 [1] | IC50 [2] [µM] | IC50 [3] [µM] | EC50 ([4]; t cell line)
– | O=C(/C=C(\O)c1ccc(Cl)cc1)C(=O)/N=N/c1c(O)[nH]c2ccc(Br)cc12 | Toxic | 28 | 42 | –
– | Cc1ccc(S(=O)(=O)Nc2ccccc2/N=C/c2sc3ccccc3c2O)cc1 | – | 68 | 88 | –
– | CC(=O)c1cc(C(=O)CC(=O)Nc2ccc([N+](=O)[O-])cc2)sc1Nc1ccccc1 | – | 28 | 80 | –
104 | O=C(Cc1ccccc1)Nc1cc(C(=O)O)c(NC(=O)Cc2ccccc2)cc1C(=O)O | > 400 µM | 7 | 9 | –
– | O=C(O)c1cc(NC(=O)c2cccc3ccccc23)c(C(=O)O)cc1NC(=O)c1cccc2ccccc12 | – | 21 | 28 | –
– | O=C(c1ccccc1)c1cc(Br)ccc1NC(=O)c1nc[nH]c1C(=O)O | – | 17 | 16 | –
– | O=C(CSc1nc2ccccc2n1Cc1ccccc1)N/N=C/c1cc(Br)ccc1O | Toxic | 51 | 60 | –
– | O=C(O)C(Cc1c[nH]c2ccccc12)NS(=O)(=O)c1ccccc1[N+](=O)[O-] (configuration not stated) | – | 56 | 88 | –
– | CC(=O)c1cc(C(=O)CC(=O)Nc2cccc([N+](=O)[O-])c2)sc1Nc1ccccc1 | – | 29 | 97 | –
– | Oc1ccccc1/C=N/CC(O)C/N=C/c1ccccc1O | – | 61 | 97 | –
– | O=C(N/N=C/c1cc(Br)ccc1O)/C(=C/C=C/c1ccccc1)NC(=O)c1ccccc1 | Toxic | 23 | 90 | –
– | O=C(Nc1ccc(O)c(-c2nc3cc(Cl)ccc3o2)c1)c1cccnc1 | – | 10 | 61 | Not Active
– | COc1ccc2oc(=O)c(-c3csc(N/N=C/c4ccccc4O)n3)cc2c1 | – | 10 | 30 | Not Active
– | COc1ccc(N(CC(=O)N/N=C/c2c(O)ccc3ccccc23)S(C)(=O)=O)cc1Cl | – | 59 | 95 | –
– | O=C(/C=C/c1ccco1)NC(=S)Nc1ccccc1O | Toxic | 28 | 57 | –
– | CCSc1nnc(N2C(=O)c3ccc(C(=O)c4ccc(C(=O)O)cc4)cc3C2=O)s1 | – | 65 | 98 | –
– | CCOC(=O)c1c(-c2ccccc2)csc1NC(NC(=O)c1ccco1)C(=O)c1ccc(C)cc1 (configuration not stated) | – | 79 | > 100 | –
